Assay results published in ChEMBL document CHEMBL1139744, “Rapid synthesis of 4-benzylidene and 4-[bis-(4-methoxyphenyl)-methylene-2-substituted phenyl-benzopyrans as potential selective estrogen receptor modulators (SERMs) using McMurry coupling reaction” (Bioorg Med Chem Lett, 2006).
The source made the active and inactive calls. No cut-off for these calls is given here.

Key:
MCF7 [1] = assay: Antiproliferative activity against MCF7 cells […] after 48 hrs; format: functional; conditions: Homo sapiens; for IC50: MCF7, 48 h
Outline: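 MCF-7 cells were trypsinized (0.05% trypsin–EDTA), plated at 10⁴ cells/well in MEM at pH 7.4, and left to attach for 24 h at 37 °C under CO₂. Compounds in ethanol/DMSO were added and incubated 48 h. Cells were fixed with cold 10% TCA for 1 h at 4 °C, stained with 0.4% SRB in 1% acetic acid for 30 min, and the stain was extracted with Tris base at pH 10.5. OD was read at 560 nm.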

[2] = target: T1, Estrogen receptor (Rattus norvegicus) (UniProt P06211); assay: Displacement of [3H]estradiol from ER in rat uterus […] relative to estradiol
T1 sequence (whole entry): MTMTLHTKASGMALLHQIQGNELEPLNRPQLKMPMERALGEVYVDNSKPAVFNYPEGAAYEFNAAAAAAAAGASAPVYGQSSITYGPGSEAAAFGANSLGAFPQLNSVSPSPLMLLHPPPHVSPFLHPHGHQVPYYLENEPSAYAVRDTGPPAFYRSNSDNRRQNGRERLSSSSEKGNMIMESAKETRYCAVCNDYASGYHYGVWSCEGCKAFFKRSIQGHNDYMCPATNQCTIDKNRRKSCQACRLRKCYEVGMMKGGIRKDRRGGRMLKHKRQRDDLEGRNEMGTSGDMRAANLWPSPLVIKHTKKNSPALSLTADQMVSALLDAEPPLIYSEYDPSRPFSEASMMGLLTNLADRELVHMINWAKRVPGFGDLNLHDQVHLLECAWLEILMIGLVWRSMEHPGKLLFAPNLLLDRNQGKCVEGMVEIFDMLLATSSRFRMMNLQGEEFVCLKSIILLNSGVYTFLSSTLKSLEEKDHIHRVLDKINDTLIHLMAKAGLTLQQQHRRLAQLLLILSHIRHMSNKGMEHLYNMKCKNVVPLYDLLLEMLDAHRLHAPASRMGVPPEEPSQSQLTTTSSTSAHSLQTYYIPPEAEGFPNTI

Rattus norvegicus [3] = assay: Antagonist activity at ER receptor assessed as inhibition of 17-alpha-ethynylestradiol-induced increase in uterine weight of Sprague-Dawley rat at 10 mg/kg/day, po; format: functional; conditions: for inhibition in vivo at 10 mg/kg/day: Rattus norvegicus, Sprague-Dawley
Outline: (§1)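 Oral dosing was given alongside 17α-ethynylestradiol (0.02 mg/kg) in rats, with vehicle and EE-alone groups. Fresh uterine weight was expressed as percent of the EE-alone group. Values are means ± SEM of at least six animals per group. Significance was tested against the corresponding EE-alone group (P<0.05, P<0.01).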

Rattus norvegicus [4] = assay: Agonist activity at ER receptor assessed as increase in uterine weight of Sprague-Dawley rat at 10 mg/kg/day, po; format: functional
Outline: (§2)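 Immature female rats were dosed orally once daily on days 28–30 of age, with a vehicle-only control group. At autopsy on day 31, 24 h after the last dose, a vaginal smear was taken and the uterus was excised, blotted and weighed fresh. Agonism was judged by uterine weight gain, vaginal opening and cornification versus vehicle. Values are means ± SEM, n≥6 per group.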

Rattus norvegicus [5] = assay: Agonist activity at ER receptor assessed as increase in uterine weight of Sprague-Dawley rat at 10 mg/kg/day, po relative to control; format: functional; outline: as §2
Rattus norvegicus [6] = assay: Activity at ER receptor assessed as additive effect on 17-alpha-ethynylestradiol-induced increase in uterine weight of Sprague-Dawley rat at 10 mg/kg/day, po; format: functional; outline: as §1
MCF7 [7] = assay: Antiproliferative activity against MCF7 cells at 3 mg/kg/day after 48 hrs; conditions: Homo sapiens, MCF7, 48 h
Rattus norvegicus [8] = assay: Antagonist activity at ER receptor assessed as inhibition of 17-alpha-ethynylestradiol-induced increase in uterine weight of Sprague-Dawley rat at 3 mg/kg/day, po; format: functional; outline: as §1
Rattus norvegicus [9] = assay: Agonist activity at ER receptor assessed as increase in uterine weight of Sprague-Dawley rat at 3 mg/kg/day, po; format: functional; outline: as §2
Rattus norvegicus [10] = assay: Agonist activity at ER receptor assessed as increase in uterine weight of Sprague-Dawley rat at 3 mg/kg/day, po relative to control; format: functional; outline: as §2
Rattus norvegicus [11] = assay: Antagonist activity at ER receptor assessed as inhibition of increase in uterine weight of Sprague-Dawley rat at 3 mg/kg/day, po relative to 17-alpha-ethynylestradiol; format: functional; parameters: scale not given: the % may be the effect or the level left; outline: as §1
Rattus norvegicus [12] = assay: Antagonist activity at ER receptor assessed as increase in uterine weight in Sprague-Dawley rat at 0.02 mg/kg/day, po; format: functional
Rattus norvegicus [13] = assay: Agonist activity at ER receptor assessed as increase in uterine weight in Sprague-Dawley rat at 0.02 mg/kg/day, po; format: functional; outline: as §2
Rattus norvegicus [14] = assay: Agonist activity at ER receptor assessed as increase in uterine weight of Sprague-Dawley rat at 0.02 mg/kg/day, po relative to control; format: functional; outline: as §2
Rattus norvegicus [15] = assay: Antagonist activity at ER receptor assessed as inhibition of increase in uterine weight of Sprague-Dawley rat at 10 mg/kg/day, po relative to 17-alpha-ethynylestradiol; format: functional; parameters: scale not given: the % may be the effect or the level left; outline: as §1

RBA [2]	IC50 (MCF7 [1])	SMILES	Activity (MCF7 [1])	Activity (Rattus norvegicus [3])	Activity (Rattus norvegicus [4])	Activity (Rattus norvegicus [5])	inhibition in vivo at 10 mg/kg/day (Rattus norvegicus [3])	further results
< 0.001%		COc1ccc(C(=C2CC(c3ccc(OCCN(C)C)cc3)Oc3cc(OC)ccc32)c2ccc(OC)cc2)cc1 (centres undefined)	inactive					
0.013%	8.77 µM	COc1ccc(/C=C2\CC(c3ccc(O)cc3)Oc3cc(OC)ccc32)cc1 (centres undefined)		88.33 mg	17.33 mg	24%		Activity (Rattus norvegicus [6]): 88.33 mg
0.095%	7.39 µM	COc1ccc(/C=C2\CC(c3ccc(OCCN4CCCC4)cc3)Oc3cc(OC)ccc32)cc1 (centres undefined)		92.3 mg	39.57 mg	147%	15%	
0.006%	2 µM	COc1ccc(/C=C2\CC(c3ccc(OCCN(C)C)cc3)Oc3cc(OC)ccc32)cc1 (centres undefined)		85.4 mg	46.3 mg	189%	21%	
		CC/C(=C(\c1ccccc1)c1ccc(OCCN(C)C)cc1)c1ccccc1 [TAMOXIFEN]						IC50 (MCF7 [7]): 5.09 µM; Activity (Rattus norvegicus [8]): 52.3 mg; inhibition in vivo at 3 mg/kg/day (Rattus norvegicus [8]; Rattus norvegicus, Sprague-Dawley): 49%; Activity (Rattus norvegicus [9]): 46.32 mg; Activity (Rattus norvegicus [10]): 155%; Activity (Rattus norvegicus [11]): 49%
		C#C[C@]1(O)CC[C@H]2[C@@H]3CCc4cc(O)ccc4[C@H]3CC[C@@]21C [ETHINYL ESTRADIOL]						Activity (Rattus norvegicus [12]): 66.35 mg; Activity (Rattus norvegicus [13]): 66.35 mg; Activity (Rattus norvegicus [14]): 464%
0.097%		COc1ccc(C(=C2CC(c3ccc(O)cc3)Oc3cc(OC)ccc32)c2ccc(OC)cc2)cc1 (centres undefined)	inactive	70.33 mg	26 mg	86%	17%	
< 0.001%	6.68 µM	COc1ccc(C(=C2CC(c3ccc(OCCN4CCCCC4)cc3)Oc3cc(OC)ccc32)c2ccc(OC)cc2)cc1 (centres undefined)		81.7 mg	52.5 mg	168%	26%	
0.095%	4.39 µM	COc1ccc(/C=C2\CC(c3ccc(OCCN4CCCCC4)cc3)Oc3cc(OC)ccc32)cc1 (centres undefined)		104.4 mg	24.63 mg	54%	4%	
0.02%		COc1ccc2c(c1)OC(c1ccc(O)cc1)C/C2=C\c1ccc(OCc2ccccc2)cc1 (centres undefined)	inactive	46.33 mg	38.3 mg	153%	29%	Activity (Rattus norvegicus [15]): 29%
